# Assay outcomes as filed in PubChem BioAssay.
# ABCB6 inh MLPCN – blocks the human ABCB6 transporter; K562-ABCB6 porphyrin accumulation, flow cytometry, 1 h; active compounds read low; Q9NP58; AID 602162; fluorescence ratio to DMSO, % at 10 µM; hit rate 0.19% among 360,000;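 active = fluorescence ratio to DMSO below 75%, the collection mean minus 3 SD; inconclusive = too few cells collected in the well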;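 note: signal is porphyrin accumulated inside mitochondria; 100% equals median channel fluorescence of DMSO control wells; lower ratio means ABCB6 inhibition with less porphyrin fluorescence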
# CendR NRP1 mod – modulators of CendR peptide binding to human neuropilin-1. FAM-RPARPAR peptide binding to NRP-1, fluorescence polarization. O14786. hit rate 0.85% among 360,000. inhibition, % at 25 µM. AID 602438;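 active = inhibition or corrected inhibition above about 18%, plus a signal ratio from 0.5 to 1.5, limit read from the data, passing the limit was not always enough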
# Arr AP2 block – human beta-arrestin and AP2 interaction inhibition. hit rate 0.31% among 340,000. FITC-arrestin peptide / GST-AP2 beads, flow cytometry; AP2 beta2 appendage carries R879A mutation. inhibition, % at 10 µM. AID 504490;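 active = inhibition above a set limit, near 3 SD of compounds lacking own fluorescence, cut at about 54% in these data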;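 note: plate controls were DMSO wells for no effect and 5 µM unlabelled arrestin peptide for full effect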
#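 System: GST-AP2 R879A glutathione beads. Medium: PBS with 0.05% Tween 20 and 0.1% BSA. Also added: FITC-arrestin peptide, 50 nM. Incubation: 12 min plus 1 h, RT. Measured by: high-throughput flow cytometry of beads, ex 488, em 535 nm. Evaluation: percent drop in bead-associated FITC signal.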
# Myeloid diff 2 – myeloid differentiation induction | calls only at 10 µM | AID 624256 | hit rate 1% among 360,000 | ER-HoxA9 myeloid progenitors, lysozyme-GFP differentiation, flow cytometry;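 active = normalized GFP-positive differentiation at or above the plate's own cutoff, the solvent-only control mean plus 3 SD; inconclusive = no clear call, values can overlap the other calls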;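 note: cells exposed to compound for four days before flow analysis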
# ATG4B inhibitor – blocks human ATG4B protease cleavage of LC3 substrate | ATG4B cleavage of LC3-PLA2, NBD-HPC fluorescence, 1 h | AID 504462 | hit rate 0.51% among 340,000 | inhibition, % at 8.33 µM; in the data active = inhibition above about 40%
# Target sequence (Q9Y4P1 whole entry, looked up): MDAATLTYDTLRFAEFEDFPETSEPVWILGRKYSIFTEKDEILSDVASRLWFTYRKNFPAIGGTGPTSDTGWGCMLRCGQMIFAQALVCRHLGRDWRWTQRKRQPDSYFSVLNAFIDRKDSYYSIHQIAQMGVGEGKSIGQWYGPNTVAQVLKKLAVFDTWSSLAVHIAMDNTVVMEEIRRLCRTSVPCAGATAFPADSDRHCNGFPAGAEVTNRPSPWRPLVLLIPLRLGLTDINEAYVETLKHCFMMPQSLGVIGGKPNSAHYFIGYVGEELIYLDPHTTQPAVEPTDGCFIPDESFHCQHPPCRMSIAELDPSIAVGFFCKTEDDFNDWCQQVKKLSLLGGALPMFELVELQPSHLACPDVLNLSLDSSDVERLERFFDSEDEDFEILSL
# Exocytosis inh – lytic granule exocytosis inhibition. AID 651702. inhibition, % at 10 µM. TALL-104 LAMP-1 surface exposure, flow cytometry; cells stimulated with thapsigargin and PMA. hit rate 0.66% among 360,000;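 active = inhibition above about 55%, limit read from the data; inconclusive = no clear call, values can overlap the other calls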
# ATG4B confirm – confirmation of human ATG4B inhibitors; shares compounds with ATG4B inhibitor; ATG4B protease fluorescent substrate cleavage assay; inhibition, % at 8.33 µM; hit rate 92% among 320; AID 504757; in the data active = inhibition above about 39%
# PLA2 ctr – inhibits human PLA2, flagging false ATG4B inhibitors; hit rate 66% among 1,600; inhibition, % at 8.33 µM; shares compounds with ATG4B inhibitor; AID 588402; purified PLA2, NBD-C6-HPC fluorescence, 45 min; in the data active = inhibition above about 50%
# Target sequence (P04054 whole entry, looked up): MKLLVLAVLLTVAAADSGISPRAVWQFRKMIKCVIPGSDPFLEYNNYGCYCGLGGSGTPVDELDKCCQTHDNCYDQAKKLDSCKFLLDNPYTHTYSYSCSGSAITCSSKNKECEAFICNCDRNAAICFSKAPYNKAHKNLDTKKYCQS
# Numbers without * were called inactive; i = inactive; ? = inconclusive; . = no result shown; + = active, no number. An excerpt weighted towards active compounds, which were near 3.3% of everything screened.
SMILES,ABCB6 inh MLPCN,CendR NRP1 mod,Arr AP2 block,Myeloid diff 2,ATG4B inhibitor,Exocytosis inh,PLA2 ctr,others
CCCCCN(C(=O)NC(=O)NCCCC)S(C)(=O)=O,100,3,-4,i,-4,2,.,
Cc1cccc(-c2noc(CCC(=O)N3CCN(c4cc(C)ccc4C)CC3)n2)c1,100,-18,4,i,3,-2,.,
S=c1[nH]nc(-c2cc(-c3ccco3)[nH]n2)n1-c1ccccc1Cl,99,-43,26,i,50*,0,-7,
Cc1sc2nc(C3CC3)nc(N3CCN(C(=O)c4ccc(F)cc4)CC3)c2c1C,100,-2,7,i,62*,19,78*,
O=C(c1ccc(OC2CCN(C/C=C/c3ccc(F)cc3)CC2)cc1)N1CCCC1,83,10,25,i,42*,-2,48,ATG4B confirm=64*
COc1ccc(CCn2c(=N)c(C(=O)NCC3CCCO3)cc3c(=O)n4ccccc4nc32)cc1 (centres undefined),97,16,8,?,-7,-4,.,
COc1ccc(C)cc1Cn1nnc2ccccc21,90,10,24,i,-8,-2,.,
O=C(CCc1nnc(Cc2c[nH]c3ccccc23)o1)NC1CCCC1,103,-9,7,i,3,-3,.,
Cc1cc(C(=O)OCC(N)=O)c(C)n1-c1ccccc1,101,8,52,i,5,-1,.,
COC(=O)c1ccc(OC(=O)C2CSC3(C)CCC(=O)N23)cc1 (centres undefined),97,-6,-6,i,6,0,.,
Cc1sc2nc(C3CC3)nc(N3CCN(C(=O)c4ccccc4F)CC3)c2c1C,97,-6,3,i,54*,22,71*,
O=c1c2ccccc2nc2ccc(NCc3ccco3)nn12,103,-12,25,i,-2,-3,.,
CCOC(=O)C(=NC(C)CC)NNc1cccc(C(F)(F)F)c1 (centres undefined),95,0,-17,i,40*,7,4,
Cc1ccc(-c2[nH]nc3c2C(c2ccc(OC(=O)N4CCOCC4)cc2)C(C#N)=C(N)O3)cc1 (centres undefined),97,-2,41,i,43*,-1,42,ATG4B confirm=78*
O=C1NN(c2ccccc2)C(=O)/C1=C/c1ccc(Sc2cccc3ccccc23)o1,93,-37,7,i,44*,0,32,ATG4B confirm=51*
O=C(Nc1cc(S(=O)(=O)N2CCCCC2)ccc1N1CCOCC1)c1cc(=O)[nH]c2ccccc12,102,0,-3,i,5,2,.,
CCOc1ccc(-c2cc(NC(=O)c3c(F)cccc3F)c(C(=O)O)s2)cc1,94,-4,8,i,92*,-11,94*,
CNc1ccc(Br)cc(C(=O)/C=C/c2cccc(OC)c2OC)c1=O,109,-76,47,i,7,0,.,
CCn1c(COc2ccc(Cl)cc2)nnc1SC1CCc2ccccc2C1=O (centres undefined),80,0,-35,i,88*,-2,84*,
O=C(Cn1cccc1C(=O)c1ccccc1)NCCc1ccc(Cl)cc1,97,14,-18,i,45*,0,53*,
NC1=NC(c2ccccc2C(F)(F)F)N(c2ccc(F)c(Cl)c2)C(N)=N1 (centres undefined),93,-2,-8,i,-6,-12,.,
CNC[C@H](CC1CCCCC1)NC[C@H](CO)NCC1(c2ccccc2)CC1,91,17,-3,i,-14,-2,.,
CCCOc1ccc2ccccc2c1/C=C1\SC(=O)NC1=O,95,-20,-4,i,.,6,34,
COc1ccc(-c2cn(CCC(=O)O)c(-c3ccc(Cl)nc3)n2)cc1,98,2,11,i,-9,-15,.,
C[C@H](CO)N1C[C@H](C)[C@@H](CN(C)C(=O)Nc2ccc(C(F)(F)F)cc2)Oc2c(NC(=O)Nc3ccccc3)cccc2C1=O,99,7,6,i,-18,-3,.,
SMILES,ABCB6 inh MLPCN,CendR NRP1 mod,Arr AP2 block,Myeloid diff 2,ATG4B inhibitor,Exocytosis inh,PLA2 ctr,others
CCCN(CC1CC1)C(=O)CSc1ncnc2sc(C)c(C)c12,92,7,1,i,53*,0,56*,
COC(=O)[C@@H](c1ccccc1)N(C)S(=O)(=O)c1cccc(S(=O)(=O)N(C)[C@@H](C(=O)OC)c2ccccc2)c1,90,0,-3,?,4,-4,.,
OC(c1ccc(F)cc1)c1nc(-c2cccc(C(F)(F)F)c2)cs1 (centres undefined),103,13,.,i,.,5,.,
CCCCNC(=O)CNC(=S)N(Cc1ccccc1F)C1CCCCC1,92,-9,-20,i,3,0,.,
COc1ccc(OC)c(S(=O)(=O)N/N=C\c2ccc3c(c2)OCO3)c1,99,-2,36,i,-1,-2,.,
Cc1ccc(C)c(CSc2nnc(-c3cccs3)n2Cc2ccco2)c1,95,-7,8,+,83*,2,77*,
O=C(O)c1cc(O)c2c(c1)[C@@H]([C@H]1c3cc(C(=O)O)cc(O)c3C(=O)c3c(O[C@@H]4O[C@H](CO)[C@@H](O)[C@H](O)[C@H]4O)cccc31)c1cccc(O[C@@H]3O[C@H](CO)[C@@H](O)[C@H](O)[C@H]3O)c1C2=O,.,.,.,.,47*,.,-12,
CCOC(=O)c1c(NC(=O)C(C)Sc2nnc(C)c(=O)[nH]2)sc2c1CCCC2 (centres undefined),97,1,17,i,62*,-11,65*,
O=S(=O)(Nc1nc(-c2sccc2Cl)cs1)c1cc(Cl)ccc1Cl,101,-73,1,i,88*,11,77*,
COc1ccc(-n2c(=O)c3ccccc3n(CC(=O)NC3CCCCC3)c2=O)cc1,94,6,16,i,-3,0,.,
CCc1cccc(CC)c1-n1c(SCC(=O)N2CCc3ccccc3C2)nnc1-c1cccnc1,104,-76,-8,i,68*,6,63*,
CC1=NN(c2ccc(C(=O)O)cc2)C(=O)/C1=C\c1ccc(OC(=O)c2cccs2)cc1,85,-105,0,i,85*,5,70*,
Cc1cc(C)cc(NC(=O)Cn2c(-c3ccccc3Cl)nc3ccccc32)c1,101,1,2,i,1,0,.,
O=C(NCc1ccccc1)/C(=C/c1ccco1)NC(=O)c1ccco1,103,-1,10,i,-1,0,.,
CC(=O)c1cc2c(C)c(C(=O)c3ccccc3)oc2cc1O,105,-137,2,i,40*,-2,-6,
CC(/C=C/c1ccc(N(C)C)cc1)=N\N=C1\NC(=O)CC(C(=O)Nc2ccccc2)S1 (centres undefined),111,-80,8,i,5,0,.,
O=C(Nc1cc(-c2ccccc2)sc1C(=O)O)c1cccc(F)c1,99,2,7,i,93*,20,91*,
O=C(Oc1ccc2ccccc2c1)c1ccco1,91,-12,22,i,1,-1,.,
